{"source": "ChEMBL document CHEMBL3826882", "about": "“Discovery of 1-((2R,4aR,6R,7R,7aR)-2-Isopropoxy-2-oxidodihydro-4H,6H-spiro[furo[3,2-d][1,3,2]dioxaphosphinine-7,2'-oxetan]-6-yl)pyrimidine-2,4(1H,3H)-dione (JNJ-54257099), a 3'-5'-Cyclic Phosphate Ester Prodrug of 2'-Deoxy-2'-Spirooxetane Uridine Triphosphate Useful for HCV Inhibition” (J Med Chem, 2016)", "key": {"Hepatocyte [1]": {"tested_on": "Hepatocyte", "assay": "Drug metabolism in rat primary hepatocytes assessed as 1-[(4aR,6R,7R,7aR)-2-hydroxy-2-oxidodihydro-4H-spiro[furo[3,2-d][1,3,2]dioxaphosphinine-7,2'-oxetan]-6-yl]pyrimidine-2,4(1H,3H)-dione formation at 2 to 62.5 uM after 24 hrs using radiolabelled compound by LC-MS/MS analysis", "assay_type": "ADME, cell-based", "procedure,_shortened": "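Fresh primary hepatocyte cultures incubated with tritiated prodrug (5'-[3H]) at 2 and 62.5 µM for 4 and 24 h. Supernatants taken after protein precipitation and profiled by HPLC with radioactivity detection. Cell lysates profiled for metabolites by radio-LC. Cyclic monophosphate also measured by LC/MS/MS.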"}, "Hepatocyte [2]": {"tested_on": "Hepatocyte", "assay": "Stability in mouse primary hepatocyte supernatant assessed as parent compound level at 2 uM after 4 to 24 hrs using radiolabeled compound by HPLC analysis", "assay_type": "ADME, cell-based", "conditions": "hepatocytes"}, "Hepatocyte [3]": {"tested_on": "Hepatocyte", "assay": "Stability in rat primary hepatocyte supernatant assessed as parent compound level at 2 uM after 4 to 24 hrs using radiolabeled compound by HPLC analysis", "assay_type": "ADME, cell-based", "conditions": "hepatocytes"}, "[4]": {"assay": "Prodrug conversion in dog primary hepatocytes assessed as 2'-deoxy-2'-spirooxetane uridine triphosphate level per million cells at 2 uM after 4 hrs using radiolabelled compound by LC-MS/MS analysis", "assay_type": "ADME, cell-based, Canis lupus familiaris, Hepatocyte", "procedure,_shortened": "(§1)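 Study A: fresh primary hepatocyte cultures from mouse, rat, dog and human incubated with tritiated prodrug at 2 or 62.5 µM for 4 or 24 h. Triphosphate in cell lysates reported as pmol/million hepatocytes. Duplicate or single measurements.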"}, "[5]": {"assay": "Drug metabolism in dog primary hepatocyte supernatant assessed as 1-[(4aR,6R,7R,7aR)-2-hydroxy-2-oxidodihydro-4H-spiro[furo[3,2-d][1,3,2]dioxaphosphinine-7,2'-oxetan]-6-yl]pyrimidine-2,4(1H,3H)-dione formation at 2 to 62.5 uM after 4 to 24 hrs using radiolabelled compound by HPLC analysis", "assay_type": "ADME, cell-based, Canis lupus familiaris", "conditions": "hepatocytes", "procedure,_shortened": "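Study A: primary cultured hepatocytes (mouse, rat, dog, human) incubated with 2 or 62.5 µM 5'-[3H]-labelled prodrug for 4 and 24 h. Cell lysates were analysed for triphosphate. Supernatants were protein-precipitated and profiled by HPLC with radioactivity detection. Cyclic monophosphate was also assessed by LC/MS/MS.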"}, "Hepatocyte [6]": {"tested_on": "Hepatocyte", "assay": "Prodrug conversion in rat primary hepatocytes assessed as 2'-deoxy-2'-spirooxetane uridine triphosphate level per million cells at 2 uM after 24 hrs using radiolabelled compound by LC-MS/MS analysis", "assay_type": "ADME, cell-based", "procedure,_shortened": "as §1"}, "[7]": {"assay": "Cmax in mouse plasma at 50 mg/kg, po", "assay_type": "ADME, organism-based", "design": "dose 50 mg/kg, route oral"}, "Mus musculus": {"tested_on": "Mus musculus", "assay": "Half life in homozygous cDNA-uPA chimeric SCID mouse bearing humanized hepatocytes infected with HCV assessed as 2'-deoxy-2'-spirooxetane uridine triphosphate at 50 to 200 mg/kg, po bid administered through gavage for 7 days", "assay_type": "ADME, organism-based, Hepatocyte", "conditions": "168 h"}, "Liver [8]": {"tested_on": "Liver", "assay": "Tmax in dog liver assessed as 2'-deoxy-2'-spirooxetane uridine triphosphate at 50 mg/kg, po", "assay_type": "ADME, organism-based, Canis lupus familiaris", "conditions": "in vivo", "procedure,_shortened": "(§2)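 Single oral dose of 50 mg/kg formulated in 20% HP-β-cyclodextrin. Prodrug and its triphosphate were measured in plasma and liver (ng/mL or ng/g) over time, and Cmax, tmax, AUC, tlast and t1/2 were derived. For some analytes, data from two independent studies are reported.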"}, "Liver [9]": {"tested_on": "Liver", "assay": "Tmax in rat liver assessed as 2'-deoxy-2'-spirooxetane uridine triphosphate at 50 mg/kg, po", "assay_type": "ADME, organism-based", "conditions": "in vivo", "procedure,_shortened": "as §2"}, "[10]": {"assay": "Cytotoxicity against human HuH7-CMV-Luc cells assessed as reduction in cell proliferation after 3 days by 5-bromo-2'-deoxyuridine incorporation assay", "assay_type": "cell-based, Huh-7", "procedure,_shortened": "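Huh7 cells at 1,500 cells/well, five serial compound dilutions in triplicate, 3 days of incubation. Proliferation was quantified as BrdU incorporation into DNA by ELISA.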"}, "Liver [11]": {"tested_on": "Liver", "assay": "Tlast in dog liver at 50 mg/kg, po", "assay_type": "ADME, organism-based, Canis lupus familiaris", "conditions": "in vivo", "procedure,_shortened": "as §2"}, "Liver [12]": {"tested_on": "Liver", "assay": "AUC (0 to last) in mouse liver at 50 mg/kg, po", "assay_type": "ADME, organism-based", "conditions": "in vivo", "procedure,_shortened": "(§3)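 Oral dose 50 mg/kg, formulated in 20% HP-β-cyclodextrin. Prodrug and triphosphate were measured in plasma and liver (ng/mL or ng/g). Parameters derived were Cmax, tmax, AUC0-last, AUC0-inf and t1/2. Some prodrug data come from two independent studies.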"}, "Liver [13]": {"tested_on": "Liver", "assay": "Tlast in mouse liver assessed as 2'-deoxy-2'-spirooxetane uridine triphosphate at 50 mg/kg, po", "assay_type": "ADME, organism-based", "conditions": "in vivo", "procedure,_shortened": "as §2"}, "[14]": {"assay": "Cmax in rat plasma at 50 mg/kg, po", "assay_type": "ADME, organism-based", "design": "dose 50 mg/kg, route oral"}, "[15]": {"assay": "Cmax in rat liver at 50 mg/kg, po", "assay_type": "ADME, organism-based", "design": "dose 50 mg/kg, route oral"}, "[16]": {"assay": "AUC (0 to infinity) in mouse plasma at 50 mg/kg, po", "assay_type": "ADME, organism-based", "design": "dose 50 mg/kg, route oral, time infinity", "procedure,_shortened": "as §3"}, "Hepatocyte [17]": {"tested_on": "Hepatocyte", "assay": "Prodrug conversion in human hepatocytes assessed as 2'-deoxy-2'-spirooxetane uridine triphosphate formation in presence of CYP3A4 inhibitor ketoconazole by LC-MS/MS analysis", "assay_type": "ADME, cell-based"}, "Hepatocyte [18]": {"tested_on": "Hepatocyte", "assay": "Drug metabolism in human hepatocytes assessed as ((4R,5R,7R,8R)-5-(2,4-dioxo-3,4-dihydropyrimidin-1(2H)-yl)-8-hydroxy-1,6-dioxaspiro[3.4]octan-7-yl)methyl dihydrogen phosphate formation in presence of CYP3A4 inhibitor ketoconazole by LC-MS/MS analysis", "assay_type": "ADME, cell-based"}, "Liver [19]": {"tested_on": "Liver", "assay": "Cmax in rat liver assessed as 2'-deoxy-2'-spirooxetane uridine triphosphate at 50 mg/kg, po", "assay_type": "ADME, organism-based", "design": "dose 50 mg/kg, route oral", "conditions": "in vivo"}, "[20]": {"assay": "Ratio of AUC (0 to last) in mouse liver to AUC (0 to last) in mouse plasma", "assay_type": "ADME", "procedure,_shortened": "(§4)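 Single oral dose of 50 mg/kg in 20% HP-β-cyclodextrin. Prodrug and triphosphate measured in plasma and liver over time (tlast 6–30 h). Half-life, Cmax, tmax and AUC0-last derived; liver/plasma ratio taken from AUC0-last. Prodrug data pooled from two independent studies.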"}, "Hepatitis C virus": {"tested_on": "Hepatitis C virus", "assay": "Antiviral activity against HCV genotype 3a infected in homozygous cDNA-uPA chimeric SCID mouse bearing humanized hepatocytes assessed as change in HCV RNA level in serum at 200 mg/kg, po bid administered through gavage for 7 days by RT-PCR method", "assay_type": "functional, Hepacivirus hominis, Hepatocyte", "procedure,_shortened": "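Male chimeric SCID cDNA-uPA+/+ mice with human hepatocyte liver (≥70% replacement by blood human albumin) and serum HCV RNA >1.0×10^6 copies/mL the week before dosing. Oral gavage for 7 days in 20% HP-β-CD, 50-200 mg/kg QD or BID. Serum sampled pre-dose on days 1, 2, 3, 5 and 7. Real-time PCR; mean change in log10 copies/mL, day 7 vs day 1 pre-dose.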"}, "Hepatocyte [21]": {"tested_on": "Hepatocyte", "assay": "Prodrug conversion in human hepatocytes assessed as 2'-deoxy-2'-spirooxetane uridine triphosphate formation in presence of CYP2C8 and CYP2C9 inhibitor montelukast by LC-MS/MS analysis", "assay_type": "ADME, cell-based"}, "Hepatocyte [22]": {"tested_on": "Hepatocyte", "assay": "Prodrug conversion in human cryopreserved hepatocytes assessed as 2'-deoxy-2'-spirooxetane uridine triphosphate level per million cells at 10 uM after 24 hrs by LC-MS/MS analysis", "assay_type": "ADME, cell-based", "procedure,_shortened": "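Plated cryopreserved hepatocytes (study B) incubated with 10 µM unlabeled prodrug for 2, 8 or 24 h. Triphosphate measured in cell lysates and expressed as pmol/million hepatocytes. Quantification limit 2 ng/10^6 cells.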"}, "[23]": {"assay": "Ratio of AUC (0 to last) in rat liver to AUC (0 to last) in rat plasma", "assay_type": "ADME", "procedure,_shortened": "as §4"}, "Liver [24]": {"tested_on": "Liver", "assay": "AUC (0 to last) in mouse liver assessed as 2'-deoxy-2'-spirooxetane uridine triphosphate at 50 mg/kg, po", "assay_type": "ADME, organism-based", "conditions": "in vivo", "procedure,_shortened": "as §3"}, "Plasma": {"tested_on": "Plasma", "assay": "Tlast in rat plasma at 50 mg/kg, po", "assay_type": "ADME, organism-based", "conditions": "in vivo", "procedure,_shortened": "as §2"}, "[25]": {"assay": "Ratio of AUC (0 to last) in dog liver to AUC (0 to last) in dog plasma", "assay_type": "ADME, Canis lupus familiaris", "procedure,_shortened": "as §4"}}}
{"smiles": "[3H]C1O[P@](=O)(OC(C)C)O[C@@H]2[C@@H]1O[C@@H](n1ccc(=O)[nH]c1=O)[C@@]21CCO1", "note": "(stereo partly drawn)", "values": [{"measurement": "Drug metabolism", "setting": "Hepatocyte [1]", "value": "metabolite_detected"}, {"measurement": "Stability", "setting": "Hepatocyte [2]", "value": "Stable"}, {"measurement": "Stability", "setting": "Hepatocyte [3]", "value": "Stable"}, {"measurement": "Drug metabolism", "setting": "[4]", "value": 0.005, "unit": "pmol"}, {"measurement": "Drug metabolism", "setting": "[5]", "value": "metabolite_detected"}, {"measurement": "Drug metabolism", "setting": "Hepatocyte [6]", "value": 0.027, "unit": "pmol"}]}
{"smiles": "CC(C)O[P@@]1(=O)OC[C@H]2O[C@@H](n3ccc(=O)[nH]c3=O)[C@@]3(CCO3)[C@@H]2O1", "values": [{"measurement": "Cmax", "setting": "[7]", "value": 851, "unit": "ng/mL"}, {"measurement": "t1/2", "setting": "Mus musculus", "value": 3.9, "unit": "h"}, {"measurement": "Tmax", "setting": "Liver [8]", "value": 4, "unit": "h"}, {"measurement": "Tmax", "setting": "Liver [9]", "value": 4, "unit": "h"}, {"measurement": "CC50 at 72 h", "setting": "[10]", "value": "> 100", "unit": "µM"}, {"measurement": "Tlast", "setting": "Liver [11]", "value": 24, "unit": "h"}, {"measurement": "AUClast", "setting": "Liver [12]", "value": 1456, "unit": "ng·h/g"}, {"measurement": "Tlast", "setting": "Liver [13]", "value": 24, "unit": "h"}, {"measurement": "Cmax", "setting": "[14]", "value": 1290, "unit": "ng/mL"}, {"measurement": "Cmax", "setting": "[15]", "value": 944, "unit": "ng/g"}, {"measurement": "AUC(0-inf)", "setting": "[16]", "value": 2620, "unit": "ng·h/mL"}, {"measurement": "Drug metabolism", "setting": "Hepatocyte [17]", "value": "metabolite_notdetected"}, {"measurement": "Drug metabolism", "setting": "Hepatocyte [18]", "value": "metabolite_notdetected"}, {"measurement": "Cmax", "setting": "Liver [19]", "value": 73500, "unit": "ng/g"}, {"measurement": "Kp", "setting": "[20]", "value": 0.57}, {"measurement": "Activity", "setting": "Hepatitis C virus", "value": -1.58}, {"measurement": "Drug metabolism", "setting": "Hepatocyte [21]", "value": "metabolite_detected"}, {"measurement": "Drug metabolism", "setting": "Hepatocyte [22]", "value": 0.151, "unit": "pmol"}, {"measurement": "Kp", "setting": "[23]", "value": 0.34}, {"measurement": "AUClast", "setting": "Liver [24]", "value": 126982, "unit": "ng·h/g"}, {"measurement": "Tlast", "setting": "Plasma", "value": 30, "unit": "h"}, {"measurement": "Kp", "setting": "[25]", "value": 1.4}]}
